Laboratory results reported in ChEMBL document CHEMBL1250450, “Well-defined regions of the Plasmodium falciparum reticulocyte binding protein homologue 4 mediate interaction with red blood cell membrane” (J Med Chem, 2010).
Residues, ends and D or L forms follow the SMILES beside them.

What was measured:
Homo sapiens [1] = organism: Homo sapiens; test: Binding affinity to RBC membrane receptor in 150 uU/mL neuraminidase pretreated human RBC relative to untreated RBC
How it was run: (§1)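 Human RBCs (60% hematocrit) treated 1 h at 37 °C with neuraminidase (150 μU/mL), chymotrypsin (1 mg/mL) or trypsin (1 mg/mL). Standard radiolabeled-peptide binding then run on treated cells at 20% hematocrit. Binding expressed relative to untreated RBCs set as 100%.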

Homo sapiens [2] = organism: Homo sapiens; test: Binding affinity to RBC membrane receptor in 1 mg/mL chymotrypsin pretreated human RBC relative to untreated RBC; how it was run: as §1
Plasmodium falciparum [3] = test: Antiplasmodial activity against Plasmodium falciparum FCB2 assessed as inhibition of merozoite invasion of neuraminidase pretreated human erythrocytes at 200 uM after 18 hrs using hydroethidine staining by flow cytometry; type: functional
How it was run: (§2)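 Schizont-synchronized P. falciparum FCB-2 cultures incubated in triplicate with peptide (100 and 200 μM) using normal RBCs or, for the neuraminidase line, neuraminidase-treated RBCs. 37 °C for 18 h under 5% O2, 5% CO2, 90% N2. Cells washed with PBS, hydroethidine-labeled, read by flow cytometry (FL2). Inhibition controls were EGTA- and chloroquine-treated infected RBCs; uninfected RBCs served as invasion control.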

Homo sapiens [4] = organism: Homo sapiens; test: Binding affinity to RBC membrane receptor in human RBC assessed as specific binding activity measured as ratio of specifically bound peptide/added peptide by gamma counter
How it was run: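 1 × 10^8 healthy-donor RBCs incubated in triplicate with four rising concentrations of 125I-peptide (0-560 nM), with or without unlabeled peptide, then washed in HBS (pH 7.4) and gamma-counted. Specific binding (total minus nonspecific) plotted against added peptide; the slope is the specific binding activity. The HABP cutoff is ≥2%.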

Plasmodium falciparum [5] = test: Antiplasmodial activity against Plasmodium falciparum FCB2 assessed as inhibition of merozoite invasion of human erythrocytes at 200 uM after 18 hrs using hydroethidine staining by flow cytometry; type: functional; conditions: FCB2, 18 h; how it was run: as §2
Homo sapiens [6] = organism: Homo sapiens; test: Binding affinity to RBC membrane receptor in 1 mg/mL trypsin pretreated human RBC relative to untreated RBC; how it was run: as §1

Activity (Homo sapiens [4]) [%] | Compound | also measured
> 2 | CC[C@H](C)[C@H](NC(=O)[C@H](Cc1cnc[nH]1)NC(=O)[C@H](CO)NC(=O)[C@@H]1CCCN1C(=O)[C@H](CCC(N)=O)NC(=O)[C@@H](NC(=O)[C@@H](N)CC(C)C)[C@@H](C)CC)C(=O)N[C@@H](Cc1cnc[nH]1)C(=O)N[C@@H](CC(C)C)C(=O)N[C@@H](Cc1cnc[nH]1)C(=O)N[C@@H](CCCCN)C(=O)N[C@@H](CCSC)C(=O)N[C@@H](CCCCN)C(=O)N[C@@H](CC(C)C)C(=O)N1CCC[C@H]1C(=O)N[C@H](C(=O)N[C@H](C(=O)N[C@@H](CCC(N)=O)C(=O)N[C@@H](CCC(N)=O)C(=O)N[C@@H](CCC(N)=O)C(=O)N[C@@H](Cc1ccc(O)cc1)C(=O)O)[C@H](C)O)[C@@H](C)CC | Activity (Homo sapiens [1]): 152%; Activity (Homo sapiens [2]): 209%; inhibition at 200 µM (Plasmodium falciparum [3]): 43%; inhibition at 200 µM (Plasmodium falciparum [5]): 48%; Activity (Homo sapiens [6]): 79.4%
< 2 | CC[C@H](C)[C@H](NC(=O)[C@H](CC(N)=O)NC(=O)[C@H](CCCCN)NC(=O)[C@H](CCC(=O)O)NC(=O)[C@H](CC(N)=O)NC(=O)[C@@H](NC(=O)[C@H](Cc1cnc[nH]1)NC(=O)[C@H](CCC(=O)O)NC(=O)[C@H](CC(N)=O)NC(=O)[C@H](CC(N)=O)NC(=O)[C@@H](NC(=O)[C@H](CC(N)=O)NC(=O)[C@H](CC(N)=O)NC(=O)[C@H](CCC(=O)O)NC(=O)[C@H](CC(N)=O)NC(=O)[C@@H](NC(=O)[C@H](Cc1cnc[nH]1)NC(=O)[C@H](CCC(=O)O)NC(=O)[C@H](CC(N)=O)NC(=O)[C@@H](N)CC(N)=O)[C@H](C)O)[C@@H](C)CC)[C@H](C)O)C(=O)N[C@@H](Cc1ccc(O)cc1)C(=O)O | 
< 2 | CC[C@H](C)[C@H](NC(=O)[C@H](CCC(N)=O)NC(=O)[C@H](CCC(N)=O)NC(=O)[C@H](CO)NC(=O)[C@H](Cc1ccc(O)cc1)NC(=O)[C@H](CC(N)=O)NC(=O)[C@@H](NC(=O)[C@H](CC(N)=O)NC(=O)[C@H](Cc1cnc[nH]1)NC(=O)[C@@H](NC(=O)[C@H](Cc1ccccc1)NC(=O)[C@@H](NC(=O)[C@H](CC(=O)O)NC(=O)[C@@H](N)CO)C(C)C)[C@H](C)O)[C@@H](C)CC)C(=O)N[C@@H](CC(C)C)C(=O)N[C@@H](CC(N)=O)C(=O)N[C@@H](Cc1ccc(O)cc1)C(=O)N[C@@H](CO)C(=O)N[C@@H](CCC(N)=O)C(=O)N[C@@H](C)C(=O)O | 
< 2 | CC[C@H](C)[C@H](NC(=O)[C@H](Cc1ccccc1)NC(=O)[C@H](Cc1ccccc1)NC(=O)[C@H](Cc1ccccc1)NC(=O)[C@H](C)NC(=O)[C@@H](NC(=O)[C@H](CO)NC(=O)[C@H](CO)NC(=O)[C@@H](N)CS)[C@H](C)O)C(=O)N[C@@H](CCCCN)C(=O)N[C@@H](CC(N)=O)C(=O)N[C@@H](CO)C(=O)N[C@@H](CC(N)=O)C(=O)N[C@@H](CCC(=O)O)C(=O)N1CCC[C@H]1C(=O)N[C@@H](Cc1cnc[nH]1)C(=O)N[C@@H](Cc1cnc[nH]1)C(=O)N[C@H](C(=O)N[C@@H](Cc1ccccc1)C(=O)N[C@@H](CC(N)=O)C(=O)N[C@@H](Cc1ccc(O)cc1)C(=O)O)[C@@H](C)CC | 
< 2 | H-DDNFIEYNILNADPDLRSHF-OH | 
< 2 | H-EKGKRGTSRNNNIHTNENNIY-OH | 
< 2 | H-EKIGLRQMENRLKGKYEEIK-OH | 
< 2 | H-HIKQILINYIQECKPIQNIS-OH | 
< 2 | H-HKINNYSHNIEDLINQLQHK-OH | 
< 2 | H-KANLQDRDIKYIVQNNDANN-OH | 

More lines, now with the values behind:

Compound | Activity (Homo sapiens [4]) [%] | also measured
CC[C@H](C)[C@H](NC(=O)[C@@H](NC(=O)[C@H](CCCNC(=N)N)NC(=O)[C@H](CCC(N)=O)NC(=O)[C@H](CO)NC(=O)[C@@H](NC(=O)[C@H](CC(N)=O)NC(=O)[C@@H](NC(=O)[C@@H](NC(=O)[C@@H](N)CCCCN)[C@@H](C)O)[C@@H](C)CC)[C@H](C)O)[C@@H](C)O)C(=O)N[C@@H](CC(=O)O)C(=O)N[C@@H](CC(=O)O)C(=O)N[C@@H](CO)C(=O)N[C@@H](CC(N)=O)C(=O)N[C@@H](CCSC)C(=O)N[C@@H](CC(=O)O)C(=O)N[C@@H](CCCNC(=N)N)C(=O)N[C@@H](CC(N)=O)C(=O)N[C@@H](CC(N)=O)C(=O)N[C@@H](CCCNC(=N)N)C(=O)N[C@@H](Cc1ccc(O)cc1)C(=O)O | < 2 | 
CC[C@H](C)[C@H](NC(=O)[C@H](Cc1ccc(O)cc1)NC(=O)[C@H](CCC(=O)O)NC(=O)[C@H](Cc1ccc(O)cc1)NC(=O)[C@H](CCC(=O)O)NC(=O)[C@H](CCCCN)NC(=O)[C@H](C)NC(=O)[C@H](C)NC(=O)[C@H](CC(N)=O)NC(=O)[C@@H](NC(=O)[C@H](C)NC(=O)[C@H](CC(N)=O)NC(=O)[C@H](CC(N)=O)NC(=O)[C@H](CO)NC(=O)[C@H](CC(N)=O)NC(=O)[C@H](NC(=O)[C@@H](N)Cc1ccccc1)[C@@H](C)CC)C(C)C)C(=O)N[C@H](C(=O)N[C@@H](CCCCN)C(=O)N[C@@H](Cc1ccc(O)cc1)C(=O)O)[C@@H](C)CC | < 2 | 
CC[C@H](C)[C@H](NC(=O)[C@H](Cc1ccc(O)cc1)NC(=O)[C@H](CCC(=O)O)NC(=O)[C@H](CC(N)=O)NC(=O)[C@@H](NC(=O)[C@H](CCCCN)NC(=O)[C@@H](N)CCCCN)C(C)C)C(=O)N[C@@H](CC(N)=O)C(=O)N[C@@H](CC(N)=O)C(=O)N[C@@H](CO)C(=O)N[C@@H](CC(=O)O)C(=O)N[C@@H](CS)C(=O)N[C@@H](Cc1cnc[nH]1)C(=O)N[C@@H](CC(C)C)C(=O)N[C@H](C(=O)N[C@@H](CS)C(=O)N[C@@H](CO)C(=O)N[C@@H](CCCCN)C(=O)N[C@@H](Cc1ccc(O)cc1)C(=O)N[C@@H](CCCCN)C(=O)O)[C@@H](C)O (H-KKVNEYINNSDCHLTCSKYK-OH) | < 2 | 
H-CIKQTYNNNKSIESLKLKIN-OH | < 2 | 
H-DIENIIKQNEHTESYKNLDT-OH | < 2 | 
H-DYSLLKLSYNKNQDIYKNIQ-OH | < 2 | 
H-EDEDENENEVENENEDFNDIY-OH | < 2 | 
H-EHTIYTLYQEIKTNLENIEQ-OH | > 2 | inhibition at 200 µM (Plasmodium falciparum [3]): 71%; inhibition at 200 µM (Plasmodium falciparum [5]): 72%
H-ELIPITQQIQTKMYTTNNIE-OH | < 2 | 
H-FDQINQKYDDLTKNINQMND-OH | < 2 | 
H-FKQILELKEKEHYITNKHTY-OH | > 2 | inhibition at 200 µM (Plasmodium falciparum [3]): 47%; inhibition at 200 µM (Plasmodium falciparum [5]): 46%
H-FMQNETFKKNIDDKIKEMNNY-OH | < 2 | 
H-IFQKEFSEADNAHSEEKEEY-OH | < 2 | 
H-IIKNITSIYYKINILNILII-OH | < 2 | 
H-INNLMIISFDKNKSSDLMLQY-OH | < 2 | 
H-IQERNQNNQIVKELKYNKQI-OH | < 2 | 
H-IQHYQTKFNINTNTKQLQQL-OH | < 2 | 
H-IQNHKNKQETKLNTTTIQELY-OH | < 2 | 
H-IRKIYDIETIYQNDLHNIEE-OH | < 2 | 
H-ITLLVSRKQLIYIEYIYFIN-OH | < 2 | 
